The text below walks through data of ChEMBL document CHEMBL1135904, “Toward an optimal joint recognition of the S1' subsites of endothelin converting enzyme-1 (ECE-1), angiotensin converting enzyme (ACE), and neutral endopeptidase (NEP)” (J Med Chem, 2002).

The target in one assay is T1, Neprilysin (Oryctolagus cuniculus, UniProt P08049).
T1 sequence (P08049 whole entry): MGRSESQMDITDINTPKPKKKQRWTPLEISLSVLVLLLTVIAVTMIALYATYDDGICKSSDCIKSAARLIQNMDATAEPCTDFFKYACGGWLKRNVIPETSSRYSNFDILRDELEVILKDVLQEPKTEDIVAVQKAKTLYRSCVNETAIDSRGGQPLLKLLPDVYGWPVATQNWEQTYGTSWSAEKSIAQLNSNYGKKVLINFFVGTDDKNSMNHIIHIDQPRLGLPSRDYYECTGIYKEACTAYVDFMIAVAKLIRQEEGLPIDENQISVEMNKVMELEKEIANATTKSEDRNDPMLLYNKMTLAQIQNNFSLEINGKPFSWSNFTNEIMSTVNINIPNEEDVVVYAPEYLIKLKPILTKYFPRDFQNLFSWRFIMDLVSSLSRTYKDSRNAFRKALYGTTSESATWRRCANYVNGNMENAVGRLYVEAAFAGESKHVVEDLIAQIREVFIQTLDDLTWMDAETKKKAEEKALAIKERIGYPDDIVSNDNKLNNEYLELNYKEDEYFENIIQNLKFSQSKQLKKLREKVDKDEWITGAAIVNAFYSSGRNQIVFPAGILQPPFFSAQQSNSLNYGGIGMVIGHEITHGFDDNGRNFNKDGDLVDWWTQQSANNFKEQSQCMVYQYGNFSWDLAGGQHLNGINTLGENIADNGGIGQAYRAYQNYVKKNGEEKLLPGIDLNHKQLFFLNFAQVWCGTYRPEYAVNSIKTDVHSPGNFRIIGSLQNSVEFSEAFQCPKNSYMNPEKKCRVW
Kind of assay: Inhibition of neutral endopeptidase (NEP) isolated from rabbit kidney. The essentials: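 Rabbit kidney NEP purified to homogeneity, final 250 ng/mL, preincubated 10 min at 37 °C with or without rising inhibitor concentrations in 50 mM Tris-HCl pH 7.4. Then 50 µM DGPA (Dansyl-Gly-(p-NO2)Phe-β-Ala; Km 37 µM) added for 1 h. Stopped with DMSO. Fluorescence read at ex 340/em 530 nm.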

For assay [1], the target named is T2, Endothelin-converting enzyme 1 (Homo sapiens, UniProt P42892).
T2 sequence (P42892 whole entry): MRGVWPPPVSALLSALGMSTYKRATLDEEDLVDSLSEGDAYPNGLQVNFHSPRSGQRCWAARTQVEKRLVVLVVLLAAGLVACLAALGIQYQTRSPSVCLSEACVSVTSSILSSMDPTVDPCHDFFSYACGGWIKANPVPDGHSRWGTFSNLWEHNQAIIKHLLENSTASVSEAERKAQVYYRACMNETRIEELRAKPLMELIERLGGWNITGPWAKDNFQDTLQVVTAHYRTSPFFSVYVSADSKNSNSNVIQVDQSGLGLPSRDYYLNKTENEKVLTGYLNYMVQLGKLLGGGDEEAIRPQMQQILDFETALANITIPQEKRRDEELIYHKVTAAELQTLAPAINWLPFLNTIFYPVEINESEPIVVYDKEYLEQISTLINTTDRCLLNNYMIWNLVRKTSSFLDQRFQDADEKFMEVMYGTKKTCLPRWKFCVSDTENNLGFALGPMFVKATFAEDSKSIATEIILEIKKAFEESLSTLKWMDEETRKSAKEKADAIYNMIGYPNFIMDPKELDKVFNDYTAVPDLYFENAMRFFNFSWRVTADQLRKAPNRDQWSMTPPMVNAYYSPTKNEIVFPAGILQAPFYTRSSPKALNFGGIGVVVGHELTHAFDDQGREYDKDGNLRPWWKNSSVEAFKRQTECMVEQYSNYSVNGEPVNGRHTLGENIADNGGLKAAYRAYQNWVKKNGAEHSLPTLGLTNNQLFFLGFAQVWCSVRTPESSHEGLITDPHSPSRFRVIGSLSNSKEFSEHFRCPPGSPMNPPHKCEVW
Description: Inhibition activity towards human recombinant Endothelin-converting enzyme 1 (hECE-1c) expressed in Cos-7 cells. Type of assay: cell-based. A digest of the protocol: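 Recombinant human ECE-1c from Cos-7 cells, 4 µg total protein per well, preincubated 10 min at 37 °C in 50 mM tris-maleate pH 6-8 with or without rising inhibitor concentrations. Reaction started with 20 µM (Pya21-(p-NO2)Phe22)bigET(19-35) (Km 20 µM), run 1 h at 37 °C, stopped by cooling. Fluorescence read at ex 340/em 400 nm.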

In assay [2] the target is T3, Angiotensin-converting enzyme (Rattus norvegicus, UniProt P47820).
T3 sequence (P47820 whole entry): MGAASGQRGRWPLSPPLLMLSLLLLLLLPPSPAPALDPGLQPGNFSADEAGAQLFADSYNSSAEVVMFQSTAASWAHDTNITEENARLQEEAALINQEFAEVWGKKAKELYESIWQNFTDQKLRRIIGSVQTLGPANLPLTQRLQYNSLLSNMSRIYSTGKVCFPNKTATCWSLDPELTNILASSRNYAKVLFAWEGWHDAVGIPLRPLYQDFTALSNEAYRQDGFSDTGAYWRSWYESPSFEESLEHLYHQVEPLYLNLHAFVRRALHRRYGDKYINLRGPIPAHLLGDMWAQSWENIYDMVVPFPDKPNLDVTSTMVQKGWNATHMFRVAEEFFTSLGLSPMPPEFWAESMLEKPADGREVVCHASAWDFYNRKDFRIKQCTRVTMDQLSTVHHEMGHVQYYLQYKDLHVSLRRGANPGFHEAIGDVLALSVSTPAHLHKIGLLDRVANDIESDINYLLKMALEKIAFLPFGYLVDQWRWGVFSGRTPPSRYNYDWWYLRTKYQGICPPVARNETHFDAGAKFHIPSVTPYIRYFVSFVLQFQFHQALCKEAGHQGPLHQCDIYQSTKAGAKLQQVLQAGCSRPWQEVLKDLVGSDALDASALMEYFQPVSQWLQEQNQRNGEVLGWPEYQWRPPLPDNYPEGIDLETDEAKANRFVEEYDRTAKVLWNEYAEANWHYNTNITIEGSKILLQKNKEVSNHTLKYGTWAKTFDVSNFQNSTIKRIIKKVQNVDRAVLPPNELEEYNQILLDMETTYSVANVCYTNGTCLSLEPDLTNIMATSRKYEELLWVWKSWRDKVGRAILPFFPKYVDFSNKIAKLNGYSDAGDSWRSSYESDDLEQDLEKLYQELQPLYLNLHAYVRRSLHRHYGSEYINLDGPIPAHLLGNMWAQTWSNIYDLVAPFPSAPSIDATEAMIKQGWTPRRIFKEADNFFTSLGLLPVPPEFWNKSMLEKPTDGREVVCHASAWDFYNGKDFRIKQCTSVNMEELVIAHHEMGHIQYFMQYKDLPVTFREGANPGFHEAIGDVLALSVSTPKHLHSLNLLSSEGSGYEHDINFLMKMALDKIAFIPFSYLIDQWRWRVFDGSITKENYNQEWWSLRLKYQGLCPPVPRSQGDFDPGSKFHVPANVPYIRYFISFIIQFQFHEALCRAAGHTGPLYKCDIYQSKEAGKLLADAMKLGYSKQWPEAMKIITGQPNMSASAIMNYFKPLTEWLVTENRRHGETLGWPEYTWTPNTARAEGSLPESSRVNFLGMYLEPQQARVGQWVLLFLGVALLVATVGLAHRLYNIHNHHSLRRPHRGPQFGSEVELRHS
Kind of assay: Inhibition of Angiotensin I converting enzyme (ACE) purified from rat testis. The essentials:
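ACE purified from rat testis, final 0.02 pmol/100 µL, preincubated 10 min at 37 °C with or without various inhibitor concentrations in 50 mM Tris/HCl/NaCl 1% pH 7.4. Then 50 µM N-Cbz-Phe-His-Leu (Km 50 µM) added for 30 min. Stopped with 2 N NaOH and diluted with water. Released His-Leu measured fluorometrically.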

Each structure is given as a SMILES string.

On to `O=C(O)[C@H](Cc1c[nH]c2ccccc12)NC(=O)[C@H](CS)[C@@H]1CCc2ccccc21`, for which the values for the Ki (at Neprilysin; in assay [1]; in assay [2]) were 27 nM, 680 nM and 170 nM, respectively.

Take `O=C(O)[C@H](Cc1c[nH]c2ccccc12)NC(=O)[C@@H](CS)[C@@H]1CCc2ccccc21`: the Ki – broadly, the dissociation constant of the complex between target and ligand, obtained from inhibition or displacement – on Neprilysin stood at 10 nM; in assay [1], 1140 nM; in assay [2], 41 nM.

`C[C@@H](c1ccccc1)[C@@H](CS)C(=O)N[C@@H](Cc1c[nH]c2ccccc12)C(=O)O`: the Ki at Neprilysin worked out at 2.4 nM; in assay [1], 200 nM; in assay [2] it was 33 nM.

Turning to `O=C(O)[C@H](Cc1c[nH]c2ccccc12)NC(=O)[C@H](CS)[C@H]1CCc2ccccc21`, the Ki on Neprilysin amounted to 0.7 nM; in assay [1] it was 26 nM; in assay [2], 43 nM.

For the molecule `CC(c1ccc(-c2ccccc2)cc1)C(CS)C(=O)N[C@@H](Cc1c[nH]c2ccccc12)C(=O)O` (some centres not stated), the results for the Ki (on Neprilysin; in assay [1]; in assay [2]) were 4.8 nM, 220 nM and 62 nM, respectively.

Turning to `O=C(O)C(Cc1c[nH]c2ccccc12)NC(=O)C(CS)c1cccc2ccccc12` (configuration not stated), the Ki is 22 nM on Neprilysin, 1560 nM in assay [1] and 150 nM in assay [2].

As for `O=C(O)[C@H](Cc1c[nH]c2ccccc12)NC(=O)[C@H](CS)[C@@H]1CCCc2ccccc21`, the Ki at Neprilysin worked out at 43 nM; in assay [1] it was 1240 nM; in assay [2], 134 nM.

Turning to `O=C(O)C(Cc1c[nH]c2ccccc12)NC(=O)C(CS)c1cccc(-c2ccccc2)c1` (configuration not stated), the results for the inhibition constant Ki (at Neprilysin; in assay [1]; in assay [2]) were 35 nM, 900 nM and 150 nM, respectively.

For the molecule `CC(c1ccccc1)C(CS)C(=O)NC(Cc1c[nH]c2ccccc12)C(=O)O` (configuration not stated), the Ki at Neprilysin turned out to be 3 nM; in assay [1], 300 nM; in assay [2] it was 40 nM.

For the molecule `C[C@H](c1ccccc1)[C@@H](CS)C(=O)N[C@@H](Cc1c[nH]c2ccccc12)C(=O)O`, the inhibition constant (Ki) stood at 5 nM on Neprilysin, 580 nM in assay [1] and 290 nM in assay [2].

For the molecule `C[C@H](c1ccc(-c2ccccc2)cc1)[C@H](CS)C(=O)N[C@@H](Cc1c[nH]c2ccccc12)C(=O)O`, the results for the Ki (at Neprilysin; in assay [1]; in assay [2]) were 30 nM, 110 nM and 65 nM, respectively.

Consider `CC(c1cccc2ccccc12)C(CS)C(=O)NC(Cc1c[nH]c2ccccc12)C(=O)O` (configuration not stated), for which the Ki on Neprilysin is 51 nM; in assay [1], 600 nM; in assay [2], 79 nM.

Turning to `C[C@H](c1ccc(-c2ccccc2)cc1)[C@@H](CS)C(=O)N[C@@H](Cc1c[nH]c2ccccc12)C(=O)O`, the Ki at Neprilysin was found to be 5 nM; in assay [1], 190 nM; in assay [2], 330 nM.

Consider `O=C(O)C(Cc1c[nH]c2ccccc12)NC(=O)C(CS)C1CCCc2ccccc21` (configuration not stated), for which the Ki at Neprilysin amounted to 4.5 nM; in assay [1] it was 300 nM; in assay [2] it was 18 nM.

For `O=C(O)[C@H](Cc1c[nH]c2ccccc12)NC(=O)[C@H](CS)[C@H]1CCCc2ccccc21`, the Ki was 3 nM on Neprilysin, 250 nM in assay [1] and 76 nM in assay [2].

Consider `O=C(O)C(Cc1c[nH]c2ccccc12)NC(=O)C(CS)c1ccc(-c2ccccc2)cc1` (configuration not stated), for which the results for the Ki (on Neprilysin; in assay [1]; in assay [2]) were 135 nM, 4150 nM and 77 nM, respectively.

In the case of `O=C(O)C(Cc1c[nH]c2ccccc12)NC(=O)C(CS)C1CCc2ccccc21` (configuration not stated), the Ki is 1.8 nM on Neprilysin, 100 nM in assay [1] and 20 nM in assay [2].

Take `O=C(O)[C@H](Cc1c[nH]c2ccccc12)NC(=O)[C@@H](CS)[C@H]1CCCc2ccccc21`: the figures for the Ki (on Neprilysin; in assay [1]; in assay [2]) were 3 nM, 190 nM and 10 nM, respectively.

Turning to `O=C(N[C@@H](Cc1c[nH]c2ccccc12)C(=O)O)C(CS)[C@@H]1CCCc2ccccc21` (some centres not stated), the values for the Ki (at Neprilysin; in assay [1]; in assay [2]) were 8 nM, 670 nM and 26 nM, respectively.

As for `C[C@@H](c1ccc(-c2ccccc2)cc1)[C@H](CS)C(=O)N[C@@H](Cc1c[nH]c2ccccc12)C(=O)O`, the Ki at Neprilysin is 35 nM; in assay [1] it was 920 nM; in assay [2], 38 nM.

As for `C[C@@H](c1ccc(-c2ccccc2)cc1)[C@@H](CS)C(=O)N[C@@H](Cc1c[nH]c2ccccc12)C(=O)O`, the Ki worked out at 1.5 nM on Neprilysin, 135 nM in assay [1] and 130 nM in assay [2].

Turning to `C[C@H](c1ccccc1)[C@H](CS)C(=O)N[C@@H](Cc1c[nH]c2ccccc12)C(=O)O`, the Ki at Neprilysin worked out at 2.2 nM; in assay [1], 100 nM; in assay [2], 29 nM.

Regarding `CC(c1ccc2ccccc2c1)C(CS)C(=O)NC(Cc1c[nH]c2ccccc12)C(=O)O` (configuration not stated), the Ki amounted to 5.4 nM at Neprilysin, 980 nM in assay [1] and 47 nM in assay [2].

For `C[C@@H](c1ccccc1)[C@H](CS)C(=O)N[C@@H](Cc1c[nH]c2ccccc12)C(=O)O`, the Ki at Neprilysin worked out at 2.5 nM; in assay [1], 780 nM; in assay [2], 15 nM.
